Results taken from ChEMBL document CHEMBL2176992, “Synthesis and structure-activity relationship of (E)-phenoxyacrylic amide derivatives as hypoxia-inducible factor (HIF) 1α inhibitors” (J Med Chem, 2012).
pIC50: −log10 of the molar value. In brackets after ≈: the same amount, converted by molar mass. Activity calls are given as the source filed them. The rule behind the calls is not given here.

Legend:
[1] = system: HCT-116; assay: Cytotoxicity against human HCT116 cells assessed as cell viability after 48 hrs by SRB assay; type: cell-based; conditions: hct-116, 48 h
How it was run: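 Cell viability of HCT116 by sulforhodamine B assay under the hypoxic reporter-assay conditions; mean of three experiments.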

[2] = target: T1, Hypoxia-inducible factor 1-alpha (Homo sapiens, UniProt Q16665); assay: Inhibition of HIF1alpha in human HCT116 cells under hypoxic condition after 16 hrs by dual luciferase reporter gene assay; type: cell-based; conditions: hct-116
How it was run: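 HRE-luciferase reporter in HCT116 cells under hypoxia (1% O2, 94% N2, 5% CO2); luciferase read-out. IC50 from the mean of three experiments; LW6 positive control.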
Target sequence in this assay (Q16665 whole entry): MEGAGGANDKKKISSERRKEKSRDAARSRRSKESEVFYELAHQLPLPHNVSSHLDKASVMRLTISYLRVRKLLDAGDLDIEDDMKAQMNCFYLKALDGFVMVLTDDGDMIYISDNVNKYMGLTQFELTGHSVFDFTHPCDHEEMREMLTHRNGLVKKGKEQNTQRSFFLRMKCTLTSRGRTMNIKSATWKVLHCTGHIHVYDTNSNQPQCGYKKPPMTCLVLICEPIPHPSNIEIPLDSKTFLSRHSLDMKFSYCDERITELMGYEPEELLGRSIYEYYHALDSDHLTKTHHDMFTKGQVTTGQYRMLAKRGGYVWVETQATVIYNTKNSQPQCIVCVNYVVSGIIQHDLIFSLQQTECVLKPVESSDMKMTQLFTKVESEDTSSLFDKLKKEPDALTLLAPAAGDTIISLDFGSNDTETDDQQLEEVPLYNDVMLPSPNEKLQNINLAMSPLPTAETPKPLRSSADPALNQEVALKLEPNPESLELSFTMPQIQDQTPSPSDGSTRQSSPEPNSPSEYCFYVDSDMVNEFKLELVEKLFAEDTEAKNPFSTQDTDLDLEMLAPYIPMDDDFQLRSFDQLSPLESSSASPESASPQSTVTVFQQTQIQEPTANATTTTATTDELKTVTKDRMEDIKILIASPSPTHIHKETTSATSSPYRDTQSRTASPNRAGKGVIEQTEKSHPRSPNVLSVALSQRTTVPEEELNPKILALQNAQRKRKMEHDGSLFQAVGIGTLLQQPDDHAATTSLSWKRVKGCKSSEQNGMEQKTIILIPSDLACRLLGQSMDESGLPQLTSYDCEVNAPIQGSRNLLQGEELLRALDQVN

[3] = Kinetic solubility of the compound in water at pH 7.4 by nephlometry; type: physicochemical; conditions: read-out: Kinetic_solubility
How it was run: (§1)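 Kinetic aqueous solubility determined by nephelometry at pH 2, 7.4 and 9; values are the mean of three experiments.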

[4] = Kinetic solubility of the compound in water at pH 9 by nephlometry; type: physicochemical; conditions: read-out: Kinetic_solubility; how it was run: as §1
[5] = Kinetic solubility of the compound in water at pH 2 by nephlometry; type: physicochemical; conditions: read-out: Kinetic_solubility; how it was run: as §1
[6] = target: T1, Hypoxia-inducible factor 1-alpha; assay: Inhibition of HIF1alpha in human HCT116 cells under hypoxic condition at 0.4 uM after 12 hrs by dual luciferase reporter gene assay in absence of dipyridol; type: cell-based; conditions: HCT-116
How it was run: (§2)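 Cells cotransfected with pGL3-HRE-luciferase and pRL-SV40, incubated 24 h, then 4 h hypoxia. Then treated with compound (17-AAG 0.4 μM; test 5 μM) with or without 200 μM dipyridol for 12 h under hypoxia. Firefly luciferase normalised to Renilla.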
Target sequence in this assay (Q16665 whole entry, looked up): as the sequence (Q16665 whole entry) above

[7] = target: T1, Hypoxia-inducible factor 1-alpha; assay: Inhibition of HIF1alpha in human HCT116 cells under hypoxic condition at 0.4 uM after 12 hrs by dual luciferase reporter gene assay in presence of dipyridol; type: cell-based; conditions: HCT-116; how it was run: as §2
Target sequence in this assay (Q16665 whole entry, looked up): as the sequence (Q16665 whole entry) above

[8] = system: HUVEC; assay: Cytotoxicity against HUVECs assessed as growth inhibition at 1 to 5 uM after 48 hrs by SRB assay; type: cell-based; conditions: human
How it was run: (§3)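 HUVEC growth inhibition measured by sulforhodamine B assay, run in parallel with the Matrigel tube-formation incubation (compound or SU11248).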

[9] = system: HCT-116; assay: Antimigratory activity against human HCT116 cells assessed as inhibition of cell migration after 24 hrs by wound healing assay; type: functional, cell-based
How it was run: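 Scratch-wound migration of HCT116 cells formed with culture inserts; cells treated with compound or SU11248 and wound closure observed over 24 h.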

[10] = target: T1, Hypoxia-inducible factor 1-alpha; assay: Inhibition of HIF1alpha in human HCT116 cells under hypoxic condition at 5 uM after 12 hrs by dual luciferase reporter gene assay in presence of dipyridol; type: cell-based; conditions: HCT-116
How it was run: (§4)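 HCT116 cells were cotransfected with pGL3-HRE-luciferase and pRL-SV40 and incubated 24 h. They were then held under hypoxia 4 h and treated with 5 μM compound for 12 h under hypoxia, with 200 μM dipyridol added where stated. Firefly luciferase was read against Renilla.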
Target sequence in this assay (Q16665 whole entry, looked up): as the sequence (Q16665 whole entry) above

[11] = target: T1, Hypoxia-inducible factor 1-alpha; assay: Inhibition of HIF1alpha in human HCT116 cells under hypoxic condition at 5 uM after 12 hrs by dual luciferase reporter gene assay in absence of dipyridol; type: cell-based; conditions: HCT-116; how it was run: as §4
Target sequence in this assay (Q16665 whole entry, looked up): as the sequence (Q16665 whole entry) above

[12] = target: T1, Hypoxia-inducible factor 1-alpha; assay: Inhibition of HIF1alpha in human HCT116 cells under normoxic condition assessed as increase in VHL expression at 2 to 5 uM by dual luciferase reporter gene assay; type: cell-based; conditions: HCT-116
Target sequence in this assay (Q16665 whole entry, looked up): as the sequence (Q16665 whole entry) above

[13] = target: T1, Hypoxia-inducible factor 1-alpha; assay: Inhibition of HIF1alpha in human HCT116 cells under hypoxic condition assessed as decrease in EPO mRNA expression by RT-PCR analysis; type: cell-based; conditions: HCT-116
How it was run: (§5)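 HCT116 cells were treated under hypoxia (1% O2, 94% N2, 5% CO2), and the 2 μM test level was named. mRNA of HIF-1α and its targets (VEGF, EPO, MMP-9) was measured by RT-PCR.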
Target sequence in this assay (Q16665 whole entry, looked up): as the sequence (Q16665 whole entry) above

[14] = system: A549; assay: Inhibition of HIF1alpha expression in human A549 cells under hypoxic condition assessed as decrease in protein accumulation by Western blot analysis; type: functional, cell-based
How it was run: (§6)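 Cells held under hypoxia (1% O2, 94% N2, 5% CO2) with compound at various concentrations; HIF-1α protein in lysates detected by Western blot. LW6 as control; HIF-1β also probed.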

[15] = system: LoVo; assay: Inhibition of HIF1alpha expression in human LoVo cells under hypoxic condition assessed as decrease in protein accumulation by Western blot analysis; type: functional, cell-based; how it was run: as §6
[16] = target: T1, Hypoxia-inducible factor 1-alpha; assay: Inhibition of HIF1alpha in human HCT116 cells under hypoxic condition assessed as decrease in VEGF mRNA expression by RT-PCR analysis; type: cell-based; conditions: HCT-116; how it was run: as §5
[17] = target: T1, Hypoxia-inducible factor 1-alpha; assay: Inhibition of HIF1alpha in human HCT116 cells under hypoxic condition assessed as decrease in MMP9 mRNA expression by RT-PCR analysis; type: cell-based; conditions: HCT-116; how it was run: as §5
[18] = system: HUVEC; assay: Antiangiogenic activity in HUVECs under hypoxic condition assessed as inhibition of tube formation at 2 to 5 uM after 18 hrs; type: functional, cell-based; conditions: Homo sapiens
How it was run: (§7)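 HUVECs seeded on wells coated with ice-cold Matrigel, incubated with compound under 1% O2 for 18 h. Tubule branches photographed; SU11248 as VEGFR-inhibitor positive control.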

[19] = system: PC-3; assay: Inhibition of HIF1alpha expression in human PC3 cells under hypoxic condition assessed as decrease in protein accumulation by Western blot analysis; type: functional, cell-based; how it was run: as §6
[20] = target: T1, Hypoxia-inducible factor 1-alpha; assay: Inhibition of HIF1alpha in human HCT116 cells under hypoxic condition assessed as increase in VHL expression at 2 to 5 uM by dual luciferase reporter gene assay; type: cell-based; conditions: HCT-116
How it was run: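 HCT116 cells were exposed to 0, 2 or 5 μM compound under hypoxia (1% O2, 94% N2, 5% CO2). They were lysed in RIPA buffer, and total lysates were examined for VHL expression.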

[21] = system: HCT-116; assay: Downregulation of HIF1alpha mRNA expression in human HCT116 cells under hypoxic condition at 2 to 10 uM by RT-PCR analysis; type: functional, cell-based
How it was run: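 mRNA of HIF-1α and target genes measured by RT-PCR in compound-treated cells.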

[22] = system: HCT-116; assay: Inhibition of HIF1alpha expression in human HCT116 cells under hypoxic condition assessed as decrease in protein accumulation by Western blot analysis; type: functional, cell-based; how it was run: as §6
[23] = system: HCT-116; assay: Inhibition of HIF1beta expression in human HCT116 cells under hypoxic condition assessed as protein accumulation at 0.05 to 30 uM by Western blot analysis; type: functional, cell-based
How it was run: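 HCT116 cells under hypoxia treated with compound at various concentrations; HIF-1β protein level in lysates assessed by Western blot alongside HIF-1α.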

[24] = system: HeLa; assay: Inhibition of HIF1alpha expression in human HeLa cells under hypoxic condition assessed as decrease in protein accumulation by Western blot analysis; type: functional, cell-based; how it was run: as §6
[25] = system: HUVEC; assay: Antiangiogenic activity in HUVECs under hypoxic condition assessed as inhibition of tube formation at 2 uM after 18 hrs; type: functional, cell-based; conditions: Homo sapiens; how it was run: as §7
[26] = system: HUVEC; assay: Cytotoxicity against HUVECs assessed as growth inhibition at 0.5 to 2 uM after 48 hrs by SRB assay; type: cell-based; conditions: human; how it was run: as §3

## O=C(/C=C/Oc1ccc(C23CC4CC(CC(C4)C2)C3)cc1)Nc1cccc(C(=O)OCCN2CCCC2)c1
[1]
  Activity: > 20 µM
[2]
  pIC50: 5.87

## COC(=O)c1cccc(NC(=O)/C=C/Oc2ccc(C(C)(C)CC(C)(C)C)cc2)c1
[1]
  Activity: > 20 µM
[2]
  pIC50: 5.98

## CCOC(=O)c1cccc(NC(=O)/C=C/Oc2ccc(C34CC5CC(CC(C5)C3)C4)cc2)c1
[1]
  Activity: > 20 µM
[2]
  pIC50: 6.09

## O=C(/C=C/Oc1ccc(C23CC4CC(CC(C4)C2)C3)cc1)Nc1cccc(C(=O)NCc2ccco2)c1
[1]
  Activity: > 20 µM
[2]
  pIC50: < 4.70

## CC(C)NC(=O)c1cccc(NC(=O)/C=C/Oc2ccc(C34CC5CC(CC(C5)C3)C4)cc2)c1
[1]
  Activity: > 20 µM
[2]
  pIC50: < 4.70

## CS(=O)(=O)c1cccc(NC(=O)/C=C/Oc2ccc(C34CC5CC(CC(C5)C3)C4)cc2)c1
[1]
  Activity: > 20 µM
[2]
  pIC50: 5.93

## COC(=O)c1cccc(NC(=O)CCCOc2ccc(C34CC5CC(CC(C5)C3)C4)cc2)c1
[1]
  Activity: > 20 µM
[2]
  pIC50: 4.80

## O=C(/C=C/Oc1ccc(C23CC4CC(CC(C4)C2)C3)cc1)Nc1cccc(C(=O)NCCN2CCOCC2)c1
[1]
  Activity: > 20 µM
[2]
  pIC50: 5.97

## COC(=O)c1cccc(NC(=O)COc2ccc(C34CC5CC(CC(C5)C3)C4)cc2)c1
[1]
  Activity: > 20 µM
[2]
  pIC50: 5.30

## COC(=O)c1ccc(O)c(NC(=O)COc2ccc(C34CC5CC(CC(C5)C3)C4)cc2)c1
[1]
  Activity: > 20 µM
[2]
  pIC50: 5.61
[3]
  solubility kinetic: 6.85 µM (≈ 2.98 µg/mL)
[4]
  solubility kinetic: 44.9 µM (≈ 19.6 µg/mL)
[5]
  solubility kinetic: 68.2 µM (≈ 29.7 µg/mL)

## COC(=O)c1cccc(NC(=O)CCOc2ccc(C34CC5CC(CC(C5)C3)C4)cc2)c1
[1]
  Activity: > 20 µM
[2]
  pIC50: 5.60

## COCCOC(=O)c1cccc(NC(=O)/C=C/Oc2ccc(C34CC5CC(CC(C5)C3)C4)cc2)c1
[1]
  Activity: > 20 µM
[2]
  pIC50: 5.74

## NS(=O)(=O)c1cccc(NC(=O)/C=C/Oc2ccc(C34CC5CC(CC(C5)C3)C4)cc2)c1
[1]
  Activity: > 20 µM
[2]
  pIC50: 5.62

## C=CCNC1=C2C[C@@H](C)C[C@H](OC)[C@H](O)[C@@H](C)/C=C(\C)[C@H](OC(N)=O)[C@@H](OC)/C=C\C=C(/C)C(=O)NC(=CC1=O)C2=O
[6]
  inhibition: Active
[7]
  inhibition: Active

## COC(=O)c1ccc(NC(=O)/C=C/Oc2ccc(C34CC5CC(CC(C5)C3)C4)cc2)cc1
[1]
  Activity: > 20 µM
[2]
  pIC50: 5.66

## COC(=O)c1cccc(NC(=O)/C=C/Oc2ccc(C34CC5CC(CC(C5)C3)C4)cc2C)c1
[1]
  Activity: > 20 µM
[2]
  pIC50: 5.39

## O=C(/C=C/Oc1ccc(C23CC4CC(CC(C4)C2)C3)cc1)Nc1cccc(C(=O)NCCc2ccncc2)c1
[1]
  Activity: > 20 µM
[2]
  pIC50: 5.87

## COC(=O)c1cccc(NC(=O)/C=C/Oc2ccc(C(C)(C)C)cc2)c1
[1]
  Activity: > 20 µM
[2]
  pIC50: 5.22

## O=C(/C=C/Oc1ccc(C23CC4CC(CC(C4)C2)C3)cc1)Nc1cccc(C(=O)NCCCn2ccnc2)c1
[1]
  Activity: > 20 µM
[2]
  pIC50: 5.73

## COC(=O)c1cc(NC(=O)/C=C/Oc2ccc(C34CC5CC(CC(C5)C3)C4)cc2)ccc1O
[1]
  Activity: > 20 µM
[2]
  pIC50: < 4.70

## COC(=O)c1cccc(NC(=O)/C=C/Oc2ccc(C34CC5CC(CC(C5)C3)C4)cc2)c1
[1]
  Activity: > 20 µM
[3]
  solubility kinetic: 6.56 µM (≈ 2.83 µg/mL)
[4]
  solubility kinetic: 12.2 µM (≈ 5.27 µg/mL)
[5]
  solubility kinetic: 4.25 µM (≈ 1.83 µg/mL)

## O=C(/C=C/Oc1ccc(C23CC4CC(CC(C4)C2)C3)cc1)Nc1cccc(C(=O)O)c1
[1]
  Activity: > 20 µM
[2]
  pIC50: < 4.70

## CN(C)CCOC(=O)c1cccc(NC(=O)/C=C/Oc2ccc(C34CC5CC(CC(C5)C3)C4)cc2)c1
[1]
  Activity: > 20 µM
[2]
  pIC50: 5.58

## O=C(/C=C/Oc1ccc(C23CC4CC(CC(C4)C2)C3)cc1)Nc1cccc(C(=O)OCCN2CCOCC2)c1
[8]
  Activity: Non-toxic
[9]
  inhibition: Active
[10]
  inhibition: inactive
[11]
  inhibition: Active
[1]
  Activity: > 20 µM
[12]
  inhibition: Active
[13]
  inhibition: Dose-dependent effect
[14]
  inhibition: Dose-dependent effect
[15]
  inhibition: Dose-dependent effect
[2]
  pIC50: 6.92
[3]
  solubility kinetic: 113 µM (≈ 60 µg/mL)
[16]
  inhibition: Dose-dependent effect
[17]
  inhibition: Dose-dependent effect
[4]
  solubility kinetic: 61.3 µM (≈ 32.5 µg/mL)
[18]
  inhibition: Active
[19]
  inhibition: Dose-dependent effect
[20]
  inhibition: Active
[21]
  Activity: inactive
[22]
  inhibition: Dose-dependent effect
[23]
  inhibition: inactive
[24]
  inhibition: Dose-dependent effect
[5]
  solubility kinetic: 45.1 µM (≈ 23.9 µg/mL)

## CCN(CC)CCNC(=O)c1c(C)[nH]c(/C=C2\C(=O)Nc3ccc(F)cc32)c1C [SUNITINIB]
[9]
  inhibition: Active
[25]
  inhibition: Active
[26]
  Activity: Non-toxic

## NC(=O)c1cccc(NC(=O)/C=C/Oc2ccc(C34CC5CC(CC(C5)C3)C4)cc2)c1
[1]
  Activity: > 20 µM
[2]
  pIC50: < 4.70
